We go through 4 molecules from ChEMBL document CHEMBL1157590, “Design, synthesis, and preliminary pharmacological evaluation of new imidazolinones as L-DOPA prodrugs” (Bioorg Med Chem, 2010).

Converted amounts (≈) assume the structure as drawn. The source made the active and inactive calls. The calls are words filed in the database; no cut-off is given here.

Series [1] deals with Radical scavenging activity. Put plainly: Antioxidant activity assessed as DPPH radical scavenging activity. It is filed as functional. In short, it runs like this: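 DPPH-HPLC method. Fresh 500 μM DPPH in methanol was mixed 1:1 by volume with antioxidant solutions made at 600, 300, 100 and 50 μM in methanol (DPPH final 250 μM). Residual DPPH was separated by reversed-phase C18 HPLC using a pH 3.0 phosphate/octanesulfonate/EDTA mobile phase with 6% acetonitrile. Vitamin E, caffeic acid and L-DOPA were run as references.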

Series [2] is described as follows: Metabolic stability in 80% rat plasma assessed as half life at pH 7.4. It is filed as ADME, cell-free. In short, it runs like this:
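Plasma was prepared from citrated blood (0.3% citric acid) of rats or humans by centrifugation at 3000 g and diluted to 80% with 0.02 M phosphate buffer pH 7.4. Drug from a 1 mg/mL acetonitrile stock was incubated at 37 °C with shaking. Timed aliquots were deproteinized with 0.01 M HCl in methanol, centrifuged and analysed by HPLC. First-order plots gave t1/2; triplicate, mean ± SEM.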

A short description of series [3]: Aqueous solubility after 15 mins by shake flask method. It is filed as physicochemical. Particulars: water.
Series [4] is described as follows: Chemical stability assessed as half life in phosphate buffer at pH 7.4. It is filed as physicochemical. The method, boiled down:
(§1)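 Prodrug hydrolysis was followed at 37 ± 0.5 °C. Line 3 used 0.02 M HCl buffer pH 1.3 (nonenzymatic simulated gastric fluid); line 4 used 0.02 M phosphate buffer pH 7.4. Each buffer contained 20% acetonitrile, and the reaction was started with 10^-4 M acetonitrile stock. Aliquots were analysed by HPLC. Kobs came from the slope of log(% residual prodrug) versus time; triplicate runs, mean ± SEM.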

Series [5] can be described thus: Octanol-water partition coefficient, log P at pH 7.4 by HPLC. It is filed as physicochemical. In short, it runs like this:
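Shake-flask method. About 5 mg of compound was shaken in 1 mL n-octanol and filtered, then an equal volume of phosphate buffer pH 7.4 was added. The mixture was inverted up to 200 times over 5 min and left 30 min for the phases to separate. Both phases were analysed by HPLC. Mean of three experiments, SEM reported.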

A short description of series [6]: Chemical stability assessed as half life in hydrochloric acid buffer at pH 1.3. It is filed as physicochemical. The method, boiled down: as §1
The species entered for the next series is Homo sapiens. Put plainly: Metabolic stability in 80% human plasma assessed as half life at pH 7.4.

With `COC(=O)CN1C(=O)[C@H](Cc2ccc(O)c(O)c2)NC1(C)C`, the outcome in series [1] was Active. Besides, the half-life in series [2] is 1.17 h; in series [4], 4.2 h; in series [6], 189 h; in the series listed under Homo sapiens, 0.714 h. Besides, in series [3], the thermodynamic solubility at 0.25 h came to 3990 µg/mL (≈ 12.9 mM). Further, the logD in series [5] stood at 0.101.
In the case of `CCC1(CC)N[C@@H](Cc2ccc(O)c(O)c2)C(=O)N1CC(=O)OC`, the result in series [1] was Active. Besides, the half-life amounted to 1.89 h in series [2], 4.75 h in series [4], 64.3 h in series [6] and 0.793 h in the series listed under Homo sapiens. In series [3], the thermodynamic solubility at 0.25 h was 260 µg/mL (≈ 0.773 mM). For the same molecule, the logD in series [5] is 0.94.
For the molecule `COC(=O)CN1C(=O)[C@H](Cc2ccc(OC(C)=O)c(OC(C)=O)c2)NC1(C)C`, the result in series [1] was inactive. Besides, the half-life was 0.065 h in series [2], 11.6 h in series [4], 71.2 h in series [6] and 0.392 h in the series filed under Homo sapiens. The molecule further gave a solubility (thermodynamic) at 0.25 h in series [3] of 26000 µg/mL (≈ 66.4 mM). This molecule also yielded a logD in series [5] of 0.042.
With `N[C@@H](Cc1ccc(O)c(O)c1)C(=O)O` [LEVODOPA], the thermodynamic solubility at 0.25 h in series [3] stood at 3600 µg/mL (≈ 18.3 mM). The logP in series [5] is given as -2.38.
